Source: ChEMBL document CHEMBL3875204, “Structure-guided development of covalent TAK1 inhibitors” (Bioorg Med Chem, 2017)
Activity calls are given as the source filed them. The calls are words filed in the database; no cut-off is given here.

Tests used:
[1] = Half life in mouse liver microsomes by LC-MS/MS analysis; format: ADME
[2] = target: T1, Mitogen-activated protein kinase kinase kinase 7 (Homo sapiens, UniProt O43318); assay: Inhibition of full length recombinant human GST-tagged TAK1 expressed in baculovirus expression system after 1 hr by TR-FRET based LanthaScreen assay
T1 sequence (O43318 whole entry): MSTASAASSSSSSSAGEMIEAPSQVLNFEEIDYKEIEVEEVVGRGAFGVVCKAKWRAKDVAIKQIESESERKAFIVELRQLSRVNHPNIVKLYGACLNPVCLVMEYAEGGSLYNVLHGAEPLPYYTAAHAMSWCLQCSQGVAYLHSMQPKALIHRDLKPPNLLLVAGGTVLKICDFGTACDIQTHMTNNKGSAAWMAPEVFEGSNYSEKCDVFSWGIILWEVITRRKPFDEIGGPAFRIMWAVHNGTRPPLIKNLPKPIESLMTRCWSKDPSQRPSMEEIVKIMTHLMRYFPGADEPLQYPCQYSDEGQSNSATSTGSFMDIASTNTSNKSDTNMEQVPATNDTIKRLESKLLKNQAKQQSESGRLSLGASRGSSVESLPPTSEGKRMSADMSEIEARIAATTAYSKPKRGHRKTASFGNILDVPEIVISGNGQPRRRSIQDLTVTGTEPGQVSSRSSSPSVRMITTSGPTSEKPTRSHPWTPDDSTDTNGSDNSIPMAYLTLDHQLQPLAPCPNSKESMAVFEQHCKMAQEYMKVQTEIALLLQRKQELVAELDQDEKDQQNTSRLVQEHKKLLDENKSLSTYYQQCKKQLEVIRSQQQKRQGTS

[3] = target: Dual specificity mitogen-activated protein kinase kinase 1 (Homo sapiens, UniProt Q02750); assay: Inhibition of full length recombinant human His-tagged MEK1 expressed in baculovirus expression system after 1 hr by TR-FRET based LanthaScreen assay
Chain of Dual specificity mitogen-activated protein kinase kinase 1 (Q02750 whole entry): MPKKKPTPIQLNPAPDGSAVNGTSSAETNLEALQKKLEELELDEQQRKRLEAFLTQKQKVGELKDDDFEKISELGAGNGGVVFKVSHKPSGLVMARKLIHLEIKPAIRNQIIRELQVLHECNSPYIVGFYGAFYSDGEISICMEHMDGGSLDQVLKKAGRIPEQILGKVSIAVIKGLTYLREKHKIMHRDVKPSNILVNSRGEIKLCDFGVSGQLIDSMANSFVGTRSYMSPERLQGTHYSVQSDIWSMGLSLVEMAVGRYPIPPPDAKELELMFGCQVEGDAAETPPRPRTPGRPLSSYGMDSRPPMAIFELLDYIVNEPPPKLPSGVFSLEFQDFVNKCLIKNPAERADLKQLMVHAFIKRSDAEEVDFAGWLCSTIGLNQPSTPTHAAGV

[4] = target: Mitogen-activated protein kinase 1 (Homo sapiens, UniProt P28482); assay: Inhibition of full length recombinant human GST-tagged ERK2 expressed in Escherichia coli using Ser/Thr 03 as substrate after 1 hr by Z'-Lyte assay
Chain of Mitogen-activated protein kinase 1 (P28482 whole entry): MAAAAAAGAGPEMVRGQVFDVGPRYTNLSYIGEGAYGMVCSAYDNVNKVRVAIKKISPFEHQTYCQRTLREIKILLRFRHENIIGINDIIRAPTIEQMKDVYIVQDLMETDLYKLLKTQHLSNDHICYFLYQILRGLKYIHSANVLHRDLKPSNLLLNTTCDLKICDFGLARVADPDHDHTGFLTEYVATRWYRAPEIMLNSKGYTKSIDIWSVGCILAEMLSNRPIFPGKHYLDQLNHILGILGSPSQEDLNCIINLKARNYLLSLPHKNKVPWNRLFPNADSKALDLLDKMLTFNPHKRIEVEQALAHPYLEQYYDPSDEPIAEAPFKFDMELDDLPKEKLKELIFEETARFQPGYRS
Outline: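 Z'-Lyte FRET activity assay run per the supplier's protocol, with ATP near the kinase's Km.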

[5] = target: T1, Mitogen-activated protein kinase kinase kinase 7; assay: Time-dependent inhibition of TAB1 fused TAK1 (unknown origin) using FAM-LRRKtide as substrate by mobility shift assay
[6] = target: T2, Mitogen-activated protein kinase kinase kinase 7 (Homo sapiens) (UniProt O43318); assay: Binding affinity to full length recombinant human GST-tagged TAK1 expressed in baculovirus expression system assessed as labeling of Cys-174 residue after 1 hr by mass spectrometric analysis
T2 sequence (whole entry): T1 sequence (O43318 whole entry)

[7] = target: T2, Mitogen-activated protein kinase kinase kinase 7 (Homo sapiens); settings: 10 uM
[8] = target: T3, Mitogen-activated protein kinase kinase kinase 2 (Homo sapiens) (UniProt Q9Y2U5); assay: Inhibition of human MAP3K2 (S315 to H619 residues) expressed in mammalian expression system at 1 uM by KINOMEScan assay
T3 sequence (whole entry): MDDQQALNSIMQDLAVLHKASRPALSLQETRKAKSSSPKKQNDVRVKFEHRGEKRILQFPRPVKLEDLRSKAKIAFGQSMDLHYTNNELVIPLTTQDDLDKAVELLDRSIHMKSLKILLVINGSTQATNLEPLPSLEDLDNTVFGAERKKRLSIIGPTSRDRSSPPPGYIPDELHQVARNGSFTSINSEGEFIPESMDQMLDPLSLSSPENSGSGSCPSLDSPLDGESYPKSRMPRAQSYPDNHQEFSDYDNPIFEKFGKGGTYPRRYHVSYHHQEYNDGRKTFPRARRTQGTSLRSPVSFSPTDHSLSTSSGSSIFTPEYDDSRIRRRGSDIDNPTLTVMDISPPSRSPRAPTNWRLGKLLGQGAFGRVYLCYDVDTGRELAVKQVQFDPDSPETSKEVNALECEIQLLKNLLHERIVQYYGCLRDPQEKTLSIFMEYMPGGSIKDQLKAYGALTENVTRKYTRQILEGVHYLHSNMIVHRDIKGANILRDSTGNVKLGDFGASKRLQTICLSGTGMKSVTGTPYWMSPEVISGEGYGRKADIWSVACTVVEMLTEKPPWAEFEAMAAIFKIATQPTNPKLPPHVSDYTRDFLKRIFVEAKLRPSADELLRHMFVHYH
Outline: (§1)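 KINOMEscan in vitro ATP-site competition binding, screened across a 468-kinase and mutant panel at a single concentration of 1 μM. Read-out is a binding or inhibition score […].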

[9] = target: Protein-tyrosine kinase 2-beta (Homo sapiens) (UniProt Q14289); assay: Inhibition of full length human PYK2 (M1 to E967 residues) expressed in bacterial expression system at 1 uM by KINOMEScan assay; outline: as §1
Chain of Protein-tyrosine kinase 2-beta (Homo sapiens) (Q14289 whole entry, looked up, the tested form may be a part): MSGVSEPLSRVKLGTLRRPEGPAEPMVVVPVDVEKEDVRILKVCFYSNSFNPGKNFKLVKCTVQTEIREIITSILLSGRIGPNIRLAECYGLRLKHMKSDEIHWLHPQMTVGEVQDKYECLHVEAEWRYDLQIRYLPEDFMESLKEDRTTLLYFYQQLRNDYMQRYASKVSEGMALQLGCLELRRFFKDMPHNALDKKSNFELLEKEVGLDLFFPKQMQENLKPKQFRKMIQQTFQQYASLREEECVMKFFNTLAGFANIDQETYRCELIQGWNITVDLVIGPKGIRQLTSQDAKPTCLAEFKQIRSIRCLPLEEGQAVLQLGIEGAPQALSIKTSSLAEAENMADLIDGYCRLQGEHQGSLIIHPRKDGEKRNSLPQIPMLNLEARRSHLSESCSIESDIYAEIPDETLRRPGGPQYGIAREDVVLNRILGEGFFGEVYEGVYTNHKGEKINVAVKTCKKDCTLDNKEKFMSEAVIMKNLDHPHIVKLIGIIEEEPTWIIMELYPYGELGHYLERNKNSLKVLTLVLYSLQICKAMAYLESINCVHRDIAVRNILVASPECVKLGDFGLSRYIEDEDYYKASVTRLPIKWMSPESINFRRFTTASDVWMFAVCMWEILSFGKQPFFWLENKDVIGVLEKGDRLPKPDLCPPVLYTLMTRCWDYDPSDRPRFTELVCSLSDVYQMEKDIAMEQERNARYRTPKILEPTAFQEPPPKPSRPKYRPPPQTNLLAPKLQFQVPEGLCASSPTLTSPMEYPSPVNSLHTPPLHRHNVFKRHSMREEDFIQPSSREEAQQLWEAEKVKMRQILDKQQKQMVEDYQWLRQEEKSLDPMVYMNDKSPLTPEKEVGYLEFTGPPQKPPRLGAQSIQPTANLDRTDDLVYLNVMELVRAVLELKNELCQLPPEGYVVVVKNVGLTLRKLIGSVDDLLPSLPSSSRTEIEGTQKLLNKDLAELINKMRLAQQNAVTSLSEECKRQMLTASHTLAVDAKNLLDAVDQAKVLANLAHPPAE

[10] = target: Wee1-like protein kinase 2 (Homo sapiens) (UniProt P0C1S8); assay: Inhibition of human WEE2 (M204 to K492 residues) expressed in bacterial expression system at 1 uM by KINOMEScan assay; outline: as §1
Chain of Wee1-like protein kinase 2 (Homo sapiens) (P0C1S8 whole entry, looked up, the tested form may be a part): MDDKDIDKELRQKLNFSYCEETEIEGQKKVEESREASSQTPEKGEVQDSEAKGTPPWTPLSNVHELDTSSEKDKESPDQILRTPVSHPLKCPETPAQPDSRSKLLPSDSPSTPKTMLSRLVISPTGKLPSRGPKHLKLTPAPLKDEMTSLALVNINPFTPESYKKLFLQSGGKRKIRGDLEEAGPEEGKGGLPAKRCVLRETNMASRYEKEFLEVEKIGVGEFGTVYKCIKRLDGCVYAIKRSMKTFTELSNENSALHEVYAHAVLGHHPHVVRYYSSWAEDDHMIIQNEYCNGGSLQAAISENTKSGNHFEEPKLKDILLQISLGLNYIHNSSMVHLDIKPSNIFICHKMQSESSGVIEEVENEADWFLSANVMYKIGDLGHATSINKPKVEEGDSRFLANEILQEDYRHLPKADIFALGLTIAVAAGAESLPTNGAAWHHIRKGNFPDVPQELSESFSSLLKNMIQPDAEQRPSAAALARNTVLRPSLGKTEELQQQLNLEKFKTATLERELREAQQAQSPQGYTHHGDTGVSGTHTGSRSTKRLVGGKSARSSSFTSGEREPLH

[11] = target: Wee1-like protein kinase (Homo sapiens) (UniProt P30291); assay: Inhibition of human WEE1 (M291 to K575 residues) expressed in bacterial expression system at 1 uM by KINOMEScan assay; outline: as §1
Chain of Wee1-like protein kinase (Homo sapiens) (P30291 whole entry, looked up, the tested form may be a part): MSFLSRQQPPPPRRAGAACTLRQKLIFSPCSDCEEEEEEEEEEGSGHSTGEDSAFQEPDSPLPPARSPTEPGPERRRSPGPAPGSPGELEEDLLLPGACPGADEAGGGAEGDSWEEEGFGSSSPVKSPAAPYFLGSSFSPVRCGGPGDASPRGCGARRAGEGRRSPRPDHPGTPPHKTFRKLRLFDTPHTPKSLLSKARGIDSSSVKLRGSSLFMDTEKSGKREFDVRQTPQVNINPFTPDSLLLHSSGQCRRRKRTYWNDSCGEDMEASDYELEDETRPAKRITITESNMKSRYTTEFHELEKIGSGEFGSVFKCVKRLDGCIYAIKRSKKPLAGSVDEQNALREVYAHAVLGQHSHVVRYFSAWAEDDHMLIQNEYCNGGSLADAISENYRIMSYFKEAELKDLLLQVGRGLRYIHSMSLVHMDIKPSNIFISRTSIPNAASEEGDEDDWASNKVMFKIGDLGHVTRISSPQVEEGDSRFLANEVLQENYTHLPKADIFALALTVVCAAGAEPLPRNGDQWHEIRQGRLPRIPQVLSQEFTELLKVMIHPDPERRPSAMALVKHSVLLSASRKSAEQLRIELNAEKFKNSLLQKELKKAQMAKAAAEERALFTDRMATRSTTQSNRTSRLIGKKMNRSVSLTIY

[12] = target: T4, Mitogen-activated protein kinase kinase kinase 3 (Homo sapiens) (UniProt Q99759); assay: Inhibition of human MAP3K3 (E320 to Y626 residues) expressed in mammalian expression system at 1 uM by KINOMEScan assay; outline: as §1
T4 sequence (whole entry): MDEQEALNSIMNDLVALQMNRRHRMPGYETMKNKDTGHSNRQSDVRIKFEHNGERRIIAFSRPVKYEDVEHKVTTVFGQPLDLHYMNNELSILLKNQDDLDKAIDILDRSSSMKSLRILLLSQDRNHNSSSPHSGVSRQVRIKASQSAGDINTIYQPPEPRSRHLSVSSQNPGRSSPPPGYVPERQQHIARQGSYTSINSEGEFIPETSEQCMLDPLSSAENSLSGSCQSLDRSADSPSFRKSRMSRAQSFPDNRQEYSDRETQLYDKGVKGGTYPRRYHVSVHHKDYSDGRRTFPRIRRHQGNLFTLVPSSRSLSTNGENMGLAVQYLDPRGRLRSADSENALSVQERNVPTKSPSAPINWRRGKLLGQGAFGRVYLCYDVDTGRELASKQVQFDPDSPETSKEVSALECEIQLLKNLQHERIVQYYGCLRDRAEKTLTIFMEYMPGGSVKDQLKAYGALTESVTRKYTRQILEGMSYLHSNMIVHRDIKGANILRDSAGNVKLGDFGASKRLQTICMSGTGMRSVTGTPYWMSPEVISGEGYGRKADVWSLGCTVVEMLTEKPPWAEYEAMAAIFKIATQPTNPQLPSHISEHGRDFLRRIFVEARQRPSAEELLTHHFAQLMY

[13] = target: T2, Mitogen-activated protein kinase kinase kinase 7 (Homo sapiens)

| Compound | t1/2 [1] | IC50 [3] | IC50 [4] | also measured |
| --- | --- | --- | --- | --- |
| CN1CCN(c2ccc(Nc3ncc(Cl)c(Oc4ccccc4NC(=O)CCl)n3)cc2)CC1 | 3 min | 2500 nM | > 10000 nM | IC50 [2]: 25 nM |
| C=CC(=O)Nc1ccc(Oc2nc(Nc3ccc(N4CCN(C)CC4)cc3)nc3[nH]ccc23)cc1 | – | – | – | IC50 [2]: 34 nM |
| C=CC(=O)Nc1cc(NC(C)=O)ccc1Oc1nc(Nc2ccc(N3CCN(C)CC3)cc2)ncc1Cl | – | 4810 nM | – | IC50 [2]: 1640 nM |
| COc1cc(O)c2c(c1)/C=C/C[C@H](O)[C@H](O)C(=O)/C=C\C[C@H](C)OC2=O | – | 2.9 nM | 738 nM | inhibition [7]: Active |
| C=CC(=O)Nc1ccccc1Oc1ccnc(Nc2ccc(N3CCN(C)CC3)cc2)n1 | – | 4470 nM | – | – |
| C=CC(=O)Nc1ccccc1-n1ccc2cnc(Nc3ccc(N4CCN(C)CC4)cc3)nc21 | 10.5 min | 6810 nM | > 10000 nM | – |
| CCC(=O)Nc1ccccc1Nc1nc(Nc2ccc(N3CCN(C)CC3)cc2)ncc1Cl | – | – | – | inhibition [8]: Active; inhibition [9]: Active; inhibition [10]: Active; inhibition [11]: Active; inhibition [12]: Active |
| CCC(=O)Nc1ccccc1Oc1nc(Nc2ccc(N3CCN(C)CC3)cc2)ncc1Cl | – | > 10000 nM | – | IC50 [2]: > 10000 nM |
| C=CC(=O)Nc1ccccc1Oc1nc(Nc2ccc(N3CCN(C)CC3)cc2)nc(N)c1Cl | – | > 10000 nM | – | – |
| C=CC(=O)Oc1ccccc1Nc1nc(Nc2ccc(N3CCN(C)CC3)cc2OC)ncc1Cl | – | – | – | IC50 [2]: 342 nM |

Further compounds by falling IC50 [3], results first:

| t1/2 [1] | IC50 [3] | IC50 [4] | Compound | also measured |
| --- | --- | --- | --- | --- |
| – | 2480 nM | – | C=CC(=O)Nc1ccccc1Sc1nc(Nc2ccc(N3CCN(C)CC3)cc2)ncc1Cl | – |
| 8.8 min | 1630 nM | 9230 nM | C=CC(=O)Nc1ccccc1Oc1nc(Nc2ccc(N3CCN(C)CC3)cc2)ncc1C | – |
| 15.3 min | 1300 nM | 1670 nM | C=CC(=O)Nc1ccccc1Oc1nc(Nc2ccc(N3CCN(C)CC3)cc2)ncc1OC | – |
| 12.8 min | 763 nM | 5600 nM | C=CC(=O)Nc1ccccc1Oc1nc(Nc2ccc(N3CCN(C)CC3)cc2)ncc1C1CC1 | – |
| 10.8 min | 142 nM | 1090 nM | C=CC(=O)Nc1ccccc1Nc1nc(Nc2ccc(N3CCN(C)CC3)cc2)ncc1Cl | IC50 [5]: 125 nM; Ki [5]: 160 nM; Kinact [13]: 1.1 ×10⁻³ /s |
| 6.1 min | 78 nM | 7000 nM | C=CC(=O)Nc1ccccc1Oc1nc(Nc2ccc(N3CCN(C)CC3)cc2)ncc1Cl | IC50 [5]: 360 nM; Activity [6]: Active |
| 4.2 min | 26 nM | 242 nM | C=CC(=O)Nc1ccccc1Oc1nc(Nc2cnn(C(F)F)c2)ncc1Cl | – |
| 5.7 min | 16 nM | 277 nM | C=CC(=O)Oc1ccccc1Nc1nc(Nc2ccc(N3CCN(C)CC3)cc2)ncc1Cl | – |
| 23 min | 11 nM | 736 nM | C=CC(=O)Oc1ccccc1Nc1nc(Nc2cccc(N3CCOCC3)c2)ncc1Cl | – |
| 8.1 min | 9.8 nM | 3140 nM | C=CC(=O)Nc1ccccc1Oc1nc(Nc2cnn(C)c2)ncc1Cl | – |
| < 1 min | 9.5 nM | 225 nM | C=CC(=O)Oc1ccccc1Nc1nc(Nc2cccc(N3CCN(C(C)=O)CC3)c2)ncc1Cl | – |
| 3.8 min | 8.9 nM | 361 nM | C=CC(=O)Oc1ccccc1Nc1nc(Nc2ccc(N3CCOCC3)cc2)ncc1Cl | – |
| 6.9 min | 8.5 nM | 90.3 nM | C=CC(=O)Nc1ccccc1Oc1nc(Nc2cnn(CCOC)c2)ncc1Cl | IC50 [5]: 7.6 nM |
| 4 min | 8.2 nM | 4620 nM | C=CC(=O)Nc1ccccc1Oc1nc(Nc2cnn(C3CCOCC3)c2)ncc1Cl | – |
